Test results as given in ChEMBL document CHEMBL1149591, “QSAR studies and pharmacophore identification for arylsubstituted cycloalkenecarboxylic acid methyl esters with affinity for the human dopamine transporter” (Bioorg Med Chem, 2007).

What follows are molecules tested against Sodium-dependent dopamine transporter (Homo sapiens, UniProt Q01959) (assay: Inhibition of human DAT expressed in COS1 cells). Details: read-out: -Log Ki (converted).
Assay type: cell-based, COS-1
Outline: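 COS-1 cells stably transfected with hDAT (pIRES, Blasticidin selection), grown in DMEM/10% FCS at 37 °C, 5% CO2. Membranes homogenized in 150 mM NaCl/50 mM Tris/20 mM EDTA, resuspended in PBSCM.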

Chain of Sodium-dependent dopamine transporter (Q01959 whole entry): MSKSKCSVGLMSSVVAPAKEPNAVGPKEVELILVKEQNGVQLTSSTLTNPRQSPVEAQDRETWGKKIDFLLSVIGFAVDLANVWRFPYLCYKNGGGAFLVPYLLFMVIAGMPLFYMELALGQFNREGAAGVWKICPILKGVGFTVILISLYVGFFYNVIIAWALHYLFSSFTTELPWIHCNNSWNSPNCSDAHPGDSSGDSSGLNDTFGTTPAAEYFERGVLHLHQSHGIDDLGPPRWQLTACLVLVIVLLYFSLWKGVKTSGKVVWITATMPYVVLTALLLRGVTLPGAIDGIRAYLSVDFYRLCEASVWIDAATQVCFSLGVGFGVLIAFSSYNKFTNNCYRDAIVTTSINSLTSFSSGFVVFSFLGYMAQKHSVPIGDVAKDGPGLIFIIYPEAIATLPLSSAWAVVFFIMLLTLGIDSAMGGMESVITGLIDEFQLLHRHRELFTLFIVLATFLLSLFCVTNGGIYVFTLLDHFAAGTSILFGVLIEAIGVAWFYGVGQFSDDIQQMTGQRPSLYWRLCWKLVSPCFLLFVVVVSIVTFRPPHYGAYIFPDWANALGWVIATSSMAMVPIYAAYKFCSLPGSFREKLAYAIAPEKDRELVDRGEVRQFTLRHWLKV

Question: With COC(=O)C1=C(c2ccc3ccccc3c2)CCC1 as the molecule, how does the Ki read?
Answer: Its Ki is 4.17 µM.

Question: With COC(=O)C1=C(c2ccccc2)C2CCC1N2 (stereo unspecified) as the molecule, how does the Ki read?
Answer: Its Ki is 447 µM.

Question: For COC(=O)C1=C(c2ccc(Cl)c(Cl)c2)CCC1, which Ki is on record?
Answer: The Ki was 1.95 µM.

Question: COC(=O)C1=C(c2ccc(Cl)c(Cl)c2)C2CCC1N2 (stereo unspecified) was tested. Which Ki did it give?
Answer: The Ki was 1.1 µM.

Question: With COC(=O)C1=C(c2ccc3ccccc3c2)C2CCC1C2 (stereo unspecified) as the molecule, how does the Ki read?
Answer: The Ki was 4.27 µM.

Question: How did the Ki turn out when COC(=O)C1=C(c2ccccc2)C2CCC1C2 (stereo unspecified) was run?
Answer: Its Ki is 646 µM.

Question: How did the Ki turn out when COC(=O)C1=C(c2ccc(Cl)c(Cl)c2)C2CCC1C2 (stereo unspecified) was run?
Answer: Its Ki is 6.76 µM.

Question: For COC(=O)C1=C(c2ccc3ccccc3c2)C2CCC1N2 (stereo unspecified), which Ki is on record?
Answer: Its Ki is 1.74 µM.

Question: With COC(=O)C1=C(c2cccc(Cl)c2)CCC1 as the molecule, how does the Ki read?
Answer: Its Ki is 34.7 µM.

Question: How did the Ki turn out when COC(=O)C1=C(c2ccccc2Cl)C2CCC1C2 (stereo unspecified) was run?
Answer: Its Ki is 372 µM.

Question: How did the Ki turn out when COC(=O)C1=C(c2cccc(Cl)c2)C2CCC1C2 (stereo unspecified) was run?
Answer: Its Ki is 105 µM.

Question: For COC(=O)C1=C(c2ccc3ccccc3c2)CCCC1, which Ki is on record?
Answer: The Ki was 11.7 µM.

Question: Which Ki does the source give for COC(=O)C1=C(c2ccc(Cl)cc2)C2CCC1C2 (stereo unspecified) here?
Answer: Its Ki is 25.1 µM.

Question: With COC(=O)C1=C(c2ccc(Cl)cc2Cl)C2CCC1C2 (stereo unspecified) as the molecule, how does the Ki read?
Answer: Its Ki is 22.9 µM.

Question: With COC(=O)C1=C(c2ccc(-c3ccccc3)cc2)C2CCC1C2 (stereo unspecified) as the molecule, how does the Ki read?
Answer: Its Ki is 603 µM.

Question: How did the Ki turn out when COC(=O)C1=C(c2cccc(Cl)c2)C2CCC1N2 (stereo unspecified) was run?
Answer: The Ki was 33.9 µM.

Question: For COC(=O)C1=C(c2ccc(Cl)cc2)C2CCC1O2 (stereo unspecified), which Ki is on record?
Answer: The Ki was 18.2 µM.

Question: COC(=O)C1=C(c2cccc(Cl)c2Cl)C2CCC1C2 (stereo unspecified) was tested. Which Ki did it give?
Answer: Its Ki is 14.8 µM.

Question: For COC(=O)C1=C(c2cccc(Cl)c2)CCCC1, which Ki is on record?
Answer: The Ki was 117 µM.

Question: Which Ki does the source give for COC(=O)C1=C(c2ccc(Cl)cc2)C2CCC1N2 (stereo unspecified) here?
Answer: The Ki was 26.9 µM.

Question: How did the Ki turn out when COC(=O)C1=C(c2ccc(C(C)=O)cc2)CCC1 was run?
Answer: Its Ki is 331 µM.

Question: With COC(=O)C1=C(c2ccc(-c3ccccc3)cc2)C2CCC1N2 (stereo unspecified) as the molecule, how does the Ki read?
Answer: Its Ki is 24.5 µM.

Same assay, conditions: read-out: Ki

Question: For COC(=O)C1=C(c2cc(C)c(C)cc2C)C2CCC1C2 (stereo unspecified), which Ki is on record?
Answer: The Ki was 32.2 µM.

Question: Which Ki does the source give for COC(=O)C1=C(c2ccc(C)c(F)c2)C2CCC1C2 (stereo unspecified) here?
Answer: The Ki was 56 µM.

Question: How did the Ki turn out when COC(=O)C1=C(c2ccc([N+](=O)[O-])cc2)C2CCC1N2 (stereo unspecified) was run?
Answer: Its Ki is 67.9 µM.

Question: For COC(=O)C1=C(c2cccc([N+](=O)[O-])c2)C2CCC1N2 (stereo unspecified), which Ki is on record?
Answer: Its Ki is 232 µM.
